One series relates to Leishmania amazonensis. Briefly: Antileishmanial activity against Leishmania amazonensis MHOM/BR/1973/M2269 promastigotes after 24 hrs by MTT assay. The series is classed as functional, organism-based. As to conditions: MHOM/BR/1973/M2269, 24 h. A digest of the protocol: (§1)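 Promastigotes (L. amazonensis, L. infantum; 26 °C, M199 with 20% heat-inactivated FBS, hemin, adenine, L-glutamine, plus 5% human urine for L. infantum) or T. cruzi Y epimastigotes (LIT with hemin, 10% FCS, 28 °C). Exposed to a series of concentrations for 24 h. Viability read by MTT. EC50 from sigmoidal fit of concentration–response. Triplicates, repeated two or three times.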
A general note: Tetrazolium assays rely on reduction of a dye to a coloured formazan, in cell work by metabolically active cells.

Series [1] in a line: Selectivity index, ratio of MDL50 for human HepG2 cells to IC50 for drug-sensitive blood stage Plasmodium falciparum 3D7. As to conditions: HepG2 cells versus blood stage Plasmodium falciparum 3D7, read-out: Selectivity Index. The series is classed as toxicity.
A short description of series [2]: Cytotoxicity against human HepG2 cells after 24 hrs by MTT assay. The format is cell-based. To be noted: read-out: MDL50. Put shortly: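 HepG2 cells grown in RPMI-1640 with 10% FBS, seeded at 5 × 10^3 cells/well and allowed to adhere for 18 h. Exposed to 1,000–1 μg/mL for 24 h at 37 °C, 5% CO2. MTT (5 mg/mL stock) added for 3 h, formazan dissolved in DMSO, absorbance read at 570 and 630 nm. Viability expressed as % of untreated control after background subtraction.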

The subject of another series is Leishmania infantum. The series is described as follows: Antileishmanial activity against Leishmania infantum MHOM/BR/1972/LD promastigotes after 24 hrs by MTT assay. The format is functional, organism-based. Put shortly: as §1
The subject of another series is Trypanosoma cruzi. The series is described as follows: Antitrypanosomal activity against Trypanosoma cruzi Y epimastigotes after 24 hrs by MTT assay. The format is functional, organism-based. Put shortly:
as §1

Series [3] has as its system Plasmodium falciparum. The series is described as follows: Antiplasmodial activity against drug-sensitive blood stage Plasmodium falciparum 3D7 by SYBR green 1 staining based fluorescence assay. The format is functional, organism-based. A digest of the protocol:
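Sorbitol-synchronized ring-stage 3D7 exposed to a range of concentrations (samples in 0.05% DMSO), in triplicate. Then lysed with Tris/EDTA/saponin/Triton buffer containing SYBR Green I (1:20000) for 30 min. IC50 from curve fitting against untreated growth.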

The test system of another series is HepG2. The series is described as follows: Cytotoxicity against human HepG2 cells assessed as morphological changes at 10 uM by microscopic method. The series is classed as cell-based. As to conditions: hepg2, 10 µM. A digest of the protocol: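 HepG2 cells treated at 10 μM for 24 h. Microscopic morphology compared with untreated cells.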
The test system of series [4] is Plasmodium falciparum. The series is described as follows: Antiplasmodial activity against chloroquine/cycloguanil/pyrimethamine-resistant blood stage Plasmodium falciparum K1 by SYBR green 1 staining based fluorescence assay. The format is functional, organism-based. A digest of the protocol:
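Freshly sorbitol-synchronized ring stages were exposed in triplicate to a concentration series, solubilized in 0.05% DMSO (v/v), alongside sample-free cultures. Cells were lysed for 30 min in 20 mM Tris pH 7.5, 5 mM EDTA, 0.008% saponin and 0.08% Triton X-100 with SYBR green I (1:20000). IC50 was obtained by curve fitting against untreated growth.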

Series [5] has as its system Plasmodium falciparum. Briefly: Antiplasmodial activity against drug-sensitive blood stage Plasmodium falciparum 3D7 ring forms assessed as morphological changes at 10 times IC50 after 8 to 16 hrs by microscopic analysis. The series is classed as functional, organism-based. Put shortly: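 Morphology examined by microscopy at 0, 8, 16 and 32 h post-synchronization. Three independent experiments.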

Series [6] concerns Plasmodium falciparum. The series is described as follows: Antiplasmodial activity against chloroquine/cycloguanil/pyrimethamine-resistant blood stage Plasmodium falciparum K1 assessed as morphological changes at 10 times IC50 after 8 to 16 hrs by microscopic analysis. The series is classed as functional, organism-based. Put shortly:
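Highly synchronized blood-stage parasites were kept under continuous treatment, with a DMSO-treated control. Morphology was examined by microscopy at 0, 8, 16 and 32 h post-synchronization. Images are representative of three independent experiments.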

For series [7], the system named is Plasmodium falciparum. Briefly: Synergistic antiplasmodial activity against drug-sensitive blood stage Plasmodium falciparum 3D7 in presence of artesunate. The format is functional. A digest of the protocol:
(§2)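 Each drug's stock was made in complete medium so that the final concentration approximates its IC50 after 3–4 twofold dilutions. Stocks were mixed v/v at ratios ranging from 0:5 to 5:0 and serially diluted two-fold to seven concentrations. FIC50 was computed for each drug and summed as ΣFIC50.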

The subject of series [8] is Plasmodium falciparum. Briefly: Synergistic antiplasmodial activity against chloroquine/cycloguanil/pyrimethamine-resistant blood stage Plasmodium falciparum K1 in presence of artesunate. The series is classed as functional. Put shortly:
as §2

Activity calls are given as the source filed them. The rule behind the calls is not given here.

By EC50 is commonly meant the concentration at which the effect is half-maximal. Low values mean a more potent agent, high ones a less potent agent. Usually IC50 stands for the concentration needed to halve the response being measured. A high value points to weaker potency in that assay. For `O=C(NCCCCNCCCNC(=O)c1cc(Br)c(Br)[nH]1)c1cc(Br)c(Br)[nH]1`, the EC50 in the series on Leishmania amazonensis, with Leishmania infantum and in the series on Trypanosoma cruzi was greater than 100 µM throughout. Moreover, the selectivity ratio in [1] was 15. In [2], the CC50 at 24 h amounted to 16 µM. Moreover, the half-inhibitory concentration (IC50) in the series with Plasmodium falciparum [3] was found to be 1 µM; in the series on Plasmodium falciparum [4], 1.1 µM. Further, in the series with HepG2, the Activity entry is on record as “Non-Toxic”. Besides, the outcome in the series with Plasmodium falciparum [5] and in the series with Plasmodium falciparum [6] was Active. Besides, the “fractional inhibitory concentration index (FICI)” value in the series with Plasmodium falciparum [7] and in the series with Plasmodium falciparum [8] was 1 in each case.
